The source made the active and inactive calls. The calls are words filed in the database; no cut-off is given here.
Experiments:
[1] = biological target: T1, Protein polybromo-1 (Homo sapiens, UniProt Q86U86); assay: Binding affinity to human PB1 isoform 5 expressed in BL21 (DE3)-R3-BirA cells assessed as change in melting temperature at 10 uM by sypro-orange dye-based differential scanning fluorimetric analysis; assay type: cell-based
Summary of the method: (§1)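 Thermal shift (DSF) screen of bromodomain proteins with compound at 10 μM; binding read as change in melting temperature (Tm shift).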

[2] = biological target: T2, SWI/SNF-related matrix-associated actin-dependent regulator of chromatin subfamily A member 2 (Homo sapiens, UniProt P51531); assay: Binding affinity to human SMARC2A expressed in BL21 (DE3)-R3-BirA cells assessed as change in melting temperature at 10 uM by sypro-orange dye-based differential scanning fluorimetric analysis; assay type: cell-based; summary of the method: as §1
[3] = biological target: T1, Protein polybromo-1; assay: Binding affinity to human PB1 isoform 2 expressed in BL21 (DE3)-R3-BirA cells assessed as change in melting temperature at 10 uM by sypro-orange dye-based differential scanning fluorimetric analysis; assay type: cell-based; summary of the method: as §1
[4] = biological target: T1, Protein polybromo-1; assay: Binding affinity to human PB1 isoform 4 expressed in BL21 (DE3)-R3-BirA cells assessed as change in melting temperature at 10 uM by sypro-orange dye-based differential scanning fluorimetric analysis; assay type: cell-based; summary of the method: as §1
[5] = biological target: T2, SWI/SNF-related matrix-associated actin-dependent regulator of chromatin subfamily A member 2; assay: Binding affinity to human SMARC2B expressed in BL21 (DE3)-R3-BirA cells assessed as change in melting temperature at 10 uM by sypro-orange dye-based differential scanning fluorimetric analysis; assay type: cell-based; summary of the method: as §1
[6] = biological target: T1, Protein polybromo-1; assay: Binding affinity to human PB1 isoform 3 expressed in BL21 (DE3)-R3-BirA cells assessed as change in melting temperature at 10 uM by sypro-orange dye-based differential scanning fluorimetric analysis; assay type: cell-based; summary of the method: as §1
[7] = biological target: T3, SWI/SNF-related matrix-associated actin-dependent regulator of chromatin subfamily A member 4 (Homo sapiens, UniProt P51532); assay: Binding affinity to human SMARCA4 expressed in BL21 (DE3)-R3-BirA cells assessed as change in melting temperature at 10 uM by sypro-orange dye-based differential scanning fluorimetric analysis; assay type: cell-based; summary of the method: as §1
[8] = biological target: T3, SWI/SNF-related matrix-associated actin-dependent regulator of chromatin subfamily A member 4; assay: Binding affinity to human SMARCA4 expressed in BL21 (DE3)-R3-BirA cells by isothermal titration calorimetry
[9] = Half life in PBS at pH 7.4 at 20 degC; assay type: ADME; conditions: buffer
[10] = biological target: T1, Protein polybromo-1; assay: Binding affinity to human PB1 isoform 5 expressed in BL21 (DE3)-R3-BirA cells by isothermal titration calorimetry
Summary of the method: (§2)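 Absolute binding affinity measured by isothermal titration calorimetry on the bromodomain protein.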

[11] = biological target: T1, Protein polybromo-1; assay: Binding affinity to human PB1 isoform 2 expressed in BL21 (DE3)-R3-BirA cells by isothermal titration Calorimetry; summary of the method: as §2
[12] = Drug recovery in cell media after 1 week at 37 degC by HPLC analysis; assay type: physicochemical; conditions: read-out: Drug recovery
[13] = system: C3H 10T1/2; assay: Inhibition of differentiation of mouse C3H10T1/2 cells to adipocytes assessed as lipid accumulation at 1 uM by oil red O staining-based assay; assay type: functional, cell-based
Summary of the method: (§3)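 C3H10T1/2 mesenchymal cells induced toward adipocytes with an adipogenic cocktail in presence of compound. Lipid droplet accumulation visualized by Oil Red O staining.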

[14] = system: C2C12; assay: Cytotoxicity against mouse C2C12 cells assessed as cell viability up to 50 uM after 72 hrs by MTT assay; assay type: cell-based; conditions: c2c12, 72 h
[15] = system: 786-0; assay: Antiproliferative activity against human 786-0 cells at 0.1 to 10 uM incubated for 24 to 72 hrs by MTT assay; assay type: functional, cell-based
Summary of the method: (§4)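 Clear cell renal carcinoma lines (786-O with wild-type PB1 expression; Rcc4 with PB1 downregulation) treated with compound; proliferation read-out.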

[16] = system: RCC4; assay: Antiproliferative activity against human RCC4 cells at 0.1 to 10 uM incubated for 24 to 72 hrs by MTT assay; assay type: functional, cell-based; summary of the method: as §4
[17] = Cytotoxicity against mouse C3H10T1/2 cells assessed as cell death at 100 uM after 72 hrs by MTT assay; assay type: cell-based; conditions: c3h 10t1/2, 72 h
[18] = system: C2C12; assay: Inhibition of differentiation in mouse C2C12 cells assessed as shortening of myotubes with lower nuclei at 500 nM to 50 uM by HRP-peroxidase-based immunocytochemistry relative to control; assay type: functional, cell-based
Summary of the method: (§5)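 C2C12 myoblasts grown with compound through differentiation, normally seen within 48 hours. Scored by cell fusion into myotubes (myotube length, nuclei per myotube) and MyHC expression relative to controls; myogenin monitored as an early marker.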

[19] = system: C2C12; assay: Inhibition of differentiation in mouse C2C12 cells assessed as suppression of MyHC expression at 1 uM by HRP-peroxidase-based immunocytochemistry; assay type: functional, cell-based
Summary of the method: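 C2C12 myoblasts grown with compound through differentiation, normally complete within 48 hours. Fusion into myotubes was scored, along with expression of the early marker myogenin and of myosin heavy chain (MyHC) in myotubes.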

[20] = system: C3H 10T1/2; assay: Inhibition of differentiation of mouse C3H10T1/2 cells to adipocytes assessed as lipid accumulation at 20 uM by oil red O staining-based assay; assay type: functional, cell-based; summary of the method: as §3
[21] = system: C2C12; assay: Cytotoxicity against mouse C2C12 cells assessed as cell death at 100 uM after 72 hrs by MTT assay; assay type: cell-based; conditions: c2c12, 72 h
[22] = Cytotoxicity against mouse C3H10T1/2 cells assessed as cell viability up to 50 uM after 72 hrs by MTT assay; assay type: cell-based; conditions: c3h 10t1/2, 72 h
[23] = biological target: T1, Protein polybromo-1; assay: Inhibition of chromatin binding to full length GFP-tagged PB1 expressed in human U2OS cells assessed as acceleration of FRAP half-recovery time at 1 uM incubated for 1 hr in presence of SAHA by FRAP assay; assay type: cell-based
Summary of the method: (§6)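 U2OS cells transfected with full-length GFP-PB1 and treated with SAHA to induce hyperacetylation. Mutant controls were PB1 N263A (second bromodomain) and N707F (fifth bromodomain). Read-out is FRAP half-recovery time (t½) from individual recovery curves, at least 20 cells per group, reported as mean ± SEM. Compared against WT with 2.5 μM SAHA.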

[24] = biological target: T1, Protein polybromo-1; assay: Inhibition of chromatin binding to full length GFP-tagged PB1 expressed in human U2OS cells assessed as acceleration of FRAP half-recovery time at 100 nM incubated for 1 hr in presence of SAHA by FRAP assay; assay type: cell-based; summary of the method: as §6
[25] = system: C2C12; assay: Inhibition of differentiation in mouse C2C12 cells assessed as suppression of MyHC expression at 5 uM by HRP-peroxidase-based immunocytochemistry; assay type: functional, cell-based; summary of the method: as §5
[26] = biological target: T2, SWI/SNF-related matrix-associated actin-dependent regulator of chromatin subfamily A member 2; assay: Binding affinity to human SMARCA2 expressed in BL21 (DE3)-R3-BirA cells by isothermal titration calorimetry
[27] = system: C3H 10T1/2; assay: Inhibition of differentiation of mouse C3H10T1/2 cells to adipocytes assessed as lipid accumulation at 5 uM by oil red O staining-based assay; assay type: functional, cell-based
Summary of the method: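 C3H10T1/2 mesenchymal cells induced to differentiate to adipocytes with an adipogenic cocktail in the presence of compound; lipid droplet accumulation visualised by Oil Red O staining.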

[28] = biological target: T2, SWI/SNF-related matrix-associated actin-dependent regulator of chromatin subfamily A member 2; assay: Inhibition of chromatin binding to full length GFP-tagged wild type SMARCA2 expressed in human U2OS cells assessed as acceleration of FRAP half-recovery time incubated for 1 hr in presence of SAHA by FRAP assay; assay type: cell-based
Summary of the method: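 U2OS cells transfected with GFP-SMARCA2 (WT) and treated with SAHA to induce hyperacetylation, with compound given at several doses. The mutant control was GFP-SMARCA2 N1464F (acetyl-lysine-recognising asparagine).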

T2 sequence (P51531 whole entry, canonical isoform): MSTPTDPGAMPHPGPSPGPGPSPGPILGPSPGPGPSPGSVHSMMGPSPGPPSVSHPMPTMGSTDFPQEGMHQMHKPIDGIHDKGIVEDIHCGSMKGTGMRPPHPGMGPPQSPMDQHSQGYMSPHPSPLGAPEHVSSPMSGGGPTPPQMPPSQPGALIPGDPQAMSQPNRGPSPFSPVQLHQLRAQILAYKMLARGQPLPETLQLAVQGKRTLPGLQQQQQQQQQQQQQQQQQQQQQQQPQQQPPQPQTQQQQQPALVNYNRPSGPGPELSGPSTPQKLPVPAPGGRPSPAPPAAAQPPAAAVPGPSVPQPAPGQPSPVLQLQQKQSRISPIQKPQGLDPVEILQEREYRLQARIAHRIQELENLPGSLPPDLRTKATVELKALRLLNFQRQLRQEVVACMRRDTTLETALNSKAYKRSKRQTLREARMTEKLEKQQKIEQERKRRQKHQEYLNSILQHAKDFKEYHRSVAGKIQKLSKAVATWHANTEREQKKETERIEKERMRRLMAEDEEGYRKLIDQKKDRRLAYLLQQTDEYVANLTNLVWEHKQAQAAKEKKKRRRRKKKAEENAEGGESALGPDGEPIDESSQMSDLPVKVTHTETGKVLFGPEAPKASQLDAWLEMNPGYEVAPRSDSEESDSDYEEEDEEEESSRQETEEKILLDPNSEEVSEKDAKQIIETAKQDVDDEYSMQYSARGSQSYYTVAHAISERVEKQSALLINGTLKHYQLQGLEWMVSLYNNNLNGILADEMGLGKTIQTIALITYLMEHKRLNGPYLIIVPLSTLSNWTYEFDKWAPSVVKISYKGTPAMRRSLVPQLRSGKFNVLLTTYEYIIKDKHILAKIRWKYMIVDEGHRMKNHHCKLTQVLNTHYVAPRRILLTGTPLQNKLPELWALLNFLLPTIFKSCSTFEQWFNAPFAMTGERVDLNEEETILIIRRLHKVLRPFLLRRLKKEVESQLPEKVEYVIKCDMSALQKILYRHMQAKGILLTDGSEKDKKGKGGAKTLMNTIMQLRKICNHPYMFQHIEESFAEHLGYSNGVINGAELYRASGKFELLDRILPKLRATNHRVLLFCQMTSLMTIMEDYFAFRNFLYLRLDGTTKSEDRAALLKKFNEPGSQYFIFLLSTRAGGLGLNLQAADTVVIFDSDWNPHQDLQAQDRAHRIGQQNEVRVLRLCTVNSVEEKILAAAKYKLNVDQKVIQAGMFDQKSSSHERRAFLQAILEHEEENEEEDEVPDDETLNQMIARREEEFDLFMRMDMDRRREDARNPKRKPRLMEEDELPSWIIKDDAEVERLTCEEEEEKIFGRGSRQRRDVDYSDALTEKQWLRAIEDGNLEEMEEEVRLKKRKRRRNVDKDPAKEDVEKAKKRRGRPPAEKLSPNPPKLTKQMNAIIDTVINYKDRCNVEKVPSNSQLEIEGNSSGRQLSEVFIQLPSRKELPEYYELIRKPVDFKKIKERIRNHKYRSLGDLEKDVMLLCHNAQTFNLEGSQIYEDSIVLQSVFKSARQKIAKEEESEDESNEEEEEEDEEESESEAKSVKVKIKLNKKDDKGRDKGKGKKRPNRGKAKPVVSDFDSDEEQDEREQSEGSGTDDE
T1 sequence (Q86U86 whole entry, canonical isoform): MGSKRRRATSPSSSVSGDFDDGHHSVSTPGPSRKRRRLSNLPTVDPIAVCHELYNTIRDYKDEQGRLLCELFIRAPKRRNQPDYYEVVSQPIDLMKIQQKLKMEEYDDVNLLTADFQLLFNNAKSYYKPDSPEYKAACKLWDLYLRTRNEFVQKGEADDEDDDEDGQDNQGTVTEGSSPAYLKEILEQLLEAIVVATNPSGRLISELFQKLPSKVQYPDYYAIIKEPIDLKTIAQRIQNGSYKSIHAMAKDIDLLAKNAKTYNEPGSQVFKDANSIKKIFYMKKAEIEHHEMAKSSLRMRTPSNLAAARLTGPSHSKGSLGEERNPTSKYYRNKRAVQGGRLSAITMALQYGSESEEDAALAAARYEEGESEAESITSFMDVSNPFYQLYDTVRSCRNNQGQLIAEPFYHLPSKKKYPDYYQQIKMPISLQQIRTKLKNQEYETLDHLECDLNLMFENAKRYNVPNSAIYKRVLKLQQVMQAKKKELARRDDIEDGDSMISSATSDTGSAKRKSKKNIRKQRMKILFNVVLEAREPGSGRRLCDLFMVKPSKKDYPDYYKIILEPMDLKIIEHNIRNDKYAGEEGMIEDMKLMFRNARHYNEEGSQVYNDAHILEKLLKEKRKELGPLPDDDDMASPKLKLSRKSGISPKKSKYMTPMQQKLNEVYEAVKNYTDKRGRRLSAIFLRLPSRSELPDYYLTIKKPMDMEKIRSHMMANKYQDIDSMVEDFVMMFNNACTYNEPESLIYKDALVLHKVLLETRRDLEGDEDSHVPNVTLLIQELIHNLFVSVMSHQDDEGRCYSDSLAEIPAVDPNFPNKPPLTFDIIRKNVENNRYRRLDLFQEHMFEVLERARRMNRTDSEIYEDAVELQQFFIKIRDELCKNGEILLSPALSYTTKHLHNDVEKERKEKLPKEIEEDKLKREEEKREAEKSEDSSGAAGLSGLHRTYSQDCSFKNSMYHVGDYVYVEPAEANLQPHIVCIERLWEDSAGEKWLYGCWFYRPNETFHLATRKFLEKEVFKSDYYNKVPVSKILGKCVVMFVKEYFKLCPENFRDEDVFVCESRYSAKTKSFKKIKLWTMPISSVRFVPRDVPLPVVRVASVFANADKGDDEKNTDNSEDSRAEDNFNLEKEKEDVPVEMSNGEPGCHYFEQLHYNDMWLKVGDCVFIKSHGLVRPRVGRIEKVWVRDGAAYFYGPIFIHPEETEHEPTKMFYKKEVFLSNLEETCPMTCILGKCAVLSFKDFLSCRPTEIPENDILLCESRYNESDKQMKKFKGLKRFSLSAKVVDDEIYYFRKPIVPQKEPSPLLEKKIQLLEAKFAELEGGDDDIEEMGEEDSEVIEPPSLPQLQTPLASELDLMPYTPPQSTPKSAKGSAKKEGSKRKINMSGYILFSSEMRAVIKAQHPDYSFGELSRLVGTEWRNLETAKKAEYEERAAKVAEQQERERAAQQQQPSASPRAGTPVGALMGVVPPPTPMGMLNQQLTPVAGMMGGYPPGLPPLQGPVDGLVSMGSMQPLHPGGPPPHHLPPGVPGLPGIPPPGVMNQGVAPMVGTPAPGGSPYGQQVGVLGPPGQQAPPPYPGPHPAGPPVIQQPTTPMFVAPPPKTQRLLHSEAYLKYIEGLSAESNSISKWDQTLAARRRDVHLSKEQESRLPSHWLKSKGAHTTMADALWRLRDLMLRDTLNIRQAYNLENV
T3 sequence (P51532 whole entry): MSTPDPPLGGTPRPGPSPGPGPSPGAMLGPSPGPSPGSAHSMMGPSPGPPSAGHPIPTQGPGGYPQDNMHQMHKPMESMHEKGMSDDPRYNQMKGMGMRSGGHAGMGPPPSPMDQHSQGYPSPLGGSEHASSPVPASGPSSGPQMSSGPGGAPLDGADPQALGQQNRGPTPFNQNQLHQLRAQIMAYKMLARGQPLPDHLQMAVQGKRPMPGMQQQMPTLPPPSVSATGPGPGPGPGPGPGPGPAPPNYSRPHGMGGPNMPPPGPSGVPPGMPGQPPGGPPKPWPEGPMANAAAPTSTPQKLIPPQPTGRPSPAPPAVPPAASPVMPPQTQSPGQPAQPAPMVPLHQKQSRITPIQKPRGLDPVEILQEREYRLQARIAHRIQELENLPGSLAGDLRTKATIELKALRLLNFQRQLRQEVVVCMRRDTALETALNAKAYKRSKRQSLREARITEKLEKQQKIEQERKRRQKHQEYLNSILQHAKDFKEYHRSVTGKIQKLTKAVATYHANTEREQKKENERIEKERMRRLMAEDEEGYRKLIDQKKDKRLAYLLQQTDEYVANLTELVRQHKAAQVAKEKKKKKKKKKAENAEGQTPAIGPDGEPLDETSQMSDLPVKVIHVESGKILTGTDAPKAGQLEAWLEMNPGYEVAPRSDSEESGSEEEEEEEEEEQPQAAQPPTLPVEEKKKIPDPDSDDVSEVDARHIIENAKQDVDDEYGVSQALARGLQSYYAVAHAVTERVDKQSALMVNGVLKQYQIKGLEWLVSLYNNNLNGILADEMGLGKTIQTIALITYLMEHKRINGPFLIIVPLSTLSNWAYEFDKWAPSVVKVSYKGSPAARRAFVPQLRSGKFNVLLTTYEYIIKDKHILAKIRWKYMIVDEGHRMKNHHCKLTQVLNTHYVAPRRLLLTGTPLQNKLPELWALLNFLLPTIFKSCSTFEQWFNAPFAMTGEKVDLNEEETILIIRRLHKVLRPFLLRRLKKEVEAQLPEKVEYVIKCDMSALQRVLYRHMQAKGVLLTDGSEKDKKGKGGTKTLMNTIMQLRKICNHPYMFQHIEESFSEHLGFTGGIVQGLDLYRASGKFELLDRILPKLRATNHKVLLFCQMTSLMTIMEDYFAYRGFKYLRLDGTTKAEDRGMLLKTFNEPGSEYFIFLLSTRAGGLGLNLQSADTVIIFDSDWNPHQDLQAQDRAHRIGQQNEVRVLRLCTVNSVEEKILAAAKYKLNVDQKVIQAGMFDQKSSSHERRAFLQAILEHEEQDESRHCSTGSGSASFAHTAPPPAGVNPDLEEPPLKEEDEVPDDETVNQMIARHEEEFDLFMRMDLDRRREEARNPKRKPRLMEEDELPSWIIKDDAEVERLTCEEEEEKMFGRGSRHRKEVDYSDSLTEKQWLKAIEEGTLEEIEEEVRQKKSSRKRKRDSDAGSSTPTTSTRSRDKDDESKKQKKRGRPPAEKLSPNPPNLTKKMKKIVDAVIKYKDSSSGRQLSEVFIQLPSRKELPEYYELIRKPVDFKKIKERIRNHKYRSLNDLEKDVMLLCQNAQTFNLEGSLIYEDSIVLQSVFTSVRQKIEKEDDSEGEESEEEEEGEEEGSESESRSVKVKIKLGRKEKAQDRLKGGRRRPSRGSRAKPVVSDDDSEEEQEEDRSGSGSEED

Row | Structure (SMILES) | ΔTm [1] | ΔTm [2] | ΔTm [3] | ΔTm [4] | ΔTm [5] | ΔTm [6] | ΔTm [7] | further results
1 | CC(C)(C)OC(=O)N1CCN(/C=C/C(=O)c2ccccc2O)C2(CC2)C1 | 7.6 °C | 7.5 °C | 2.2 °C | 0.6 °C | 4.1 °C | 0.9 °C | 6.1 °C | –
2 | O=C(/C=C/N1CCc2c(ncn2Cc2ccccc2)C1)c1ccccc1O | 8 °C | 5.8 °C | 4.6 °C | 1.6 °C | 3 °C | 1.9 °C | 5.3 °C | –
3 | CC(C)(C)c1nc2c(n1CC1CC1)CCN(/C=C/C(=O)c1ccccc1O)C2 | 8 °C | 5.9 °C | 3.8 °C | 1.2 °C | 3.8 °C | 1.5 °C | 5.8 °C | –
4 | O=C(/C=C/N1CCN(c2cccc(OCc3ccncc3)n2)CC1)c1ccccc1O | 7 °C | 7.4 °C | 0.9 °C | 1.3 °C | 3.7 °C | 0.7 °C | 7.5 °C | –
5 | O=C(/C=C/N1CCc2c(ncnc2NC2CC2)C1)c1ccccc1O | 9.1 °C | – | 6.7 °C | 2.4 °C | – | 3.5 °C | 7.7 °C | Kd [8]: 49 nM; t1/2 [9]: 20 h; Kd [10]: 28 nM; Kd [11]: 152 nM
6 | O=C(/C=C/N1C[C@H]2C[C@@H]1CN2c1ccccn1)c1ccccc1O | – | 8.2 °C | – | – | 5 °C | – | – | remaining at 168 h [12]: > 90%; inhibition [13]: Active; Activity [14]: Non-toxic; t1/2 [9]: > 250 h; Activity [15]: inactive; Activity [16]: inactive; Activity [17]: 50%; inhibition [18]: Active; inhibition [19]: Active; inhibition [20]: Active; Activity [21]: 50%; Activity [22]: Non-toxic
7 | O=C(/C=C/N1[C@H]2CC[C@@H]1c1ncnc(NC3CC3)c1C2)c1ccccc1O | 9.3 °C | 8.5 °C | 5.9 °C | 2.1 °C | – | 6.4 °C | 7.4 °C | inhibition [23]: Active; inhibition [24]: inactive; Activity [14]: Non-toxic; inhibition [25]: Active; Activity [15]: inactive; Activity [16]: inactive; Activity [17]: 50%; inhibition [18]: Active; Kd [26]: 37.3 nM; inhibition [27]: Active; Activity [21]: 50%; inhibition [28]: Dose-dependent effect; Activity [22]: Non-toxic
8 | O=C(/C=C/N1CCCC1)c1ccccc1O | 5.7 °C | 5.5 °C | 2.3 °C | 0.7 °C | 3 °C | 1.1 °C | 4.7 °C | –
9 | C#CCNc1ccnc(N2C[C@H]3C[C@@H]2CN3/C=C/C(=O)c2cccc(OC)c2O)n1 | -0.4 °C | 0.7 °C | – | – | -0.4 °C | – | 0.7 °C | inhibition [23]: inactive

— ChEMBL document CHEMBL3817768, “Identification of a Chemical Probe for Family VIII Bromodomains through Optimization of a Fragment Hit” (J Med Chem, 2016)
